Data from article PMC12799549 (Drug Metabolism and Disposition, 2025).
Read-outs that look alike come from different tables or passages of the source. Marks after values point to notes of the source that are not given here.

How the values were obtained:
ENT2 [1] = target: T1, ENT2 (Homo sapiens, UniProt Q14542); assay: Inhibition of [3H]2-chloroadenosine uptake in ENT1KO cells; format: cell-based
T1 sequence (Q14542 1-456): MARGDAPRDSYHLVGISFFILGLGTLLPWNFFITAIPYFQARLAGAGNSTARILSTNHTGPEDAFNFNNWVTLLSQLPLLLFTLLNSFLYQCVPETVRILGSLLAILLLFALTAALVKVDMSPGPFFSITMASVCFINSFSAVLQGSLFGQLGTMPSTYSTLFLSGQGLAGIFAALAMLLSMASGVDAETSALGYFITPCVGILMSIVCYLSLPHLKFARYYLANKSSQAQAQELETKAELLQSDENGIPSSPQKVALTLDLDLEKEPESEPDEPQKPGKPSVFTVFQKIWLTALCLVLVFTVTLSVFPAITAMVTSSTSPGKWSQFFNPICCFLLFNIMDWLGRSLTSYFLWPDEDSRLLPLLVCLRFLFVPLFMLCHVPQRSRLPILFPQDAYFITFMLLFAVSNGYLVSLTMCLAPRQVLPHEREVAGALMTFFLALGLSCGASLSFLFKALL

ENT1 and ENT2 = format: cell-based, human; conditions: HEK293 cells; 10 μM substrate, 15 s uptake; printed as logIC50 (negative)
HEK293 cells = assay: MTT cell viability, HEK293; format: cell-based, human; conditions: for % resistant: plateau of biphasic curve fit, mean ± SEM; for concentration required to impact the remaining (resistant) cells: biphasic viability profile
Summary of the method: (§1)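 Cells seeded at 1.1 × 10^5/well in complete medium; 1 h later, medium with a range of test compound concentrations added for 48 h at 37 °C, 5% CO2. Vehicle is DMSO-only medium (100%), and compound medium without cells is background (0%). MTT 1 mg/mL in Dulbecco's PBS for 90 min; formazan dissolved in DMSO, A570. Biphasic curves fitted to a 2-site model: plateau gives % resistant, with a LogEC50 per phase. n = 5.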

ENT1KO cells = assay: MTT cell viability, ENT1KO; format: cell-based, human; conditions: 48 h; for % resistant: ENT1KO, plateau of biphasic curve fit; for EC50: Homo sapiens
Summary of the method: as §1

ENT2KO cells = assay: MTT cell viability, ENT2KO; format: cell-based, human; conditions: 48 h; for % resistant: plateau of biphasic curve fit
Summary of the method: as §1

E1E2KO cells = assay: MTT cell viability, E1E2KO; format: cell-based, human; conditions: 48 h; for % resistant: E1E2KO, plateau of biphasic curve fit; for EC50: Homo sapiens
Summary of the method: as §1

ENT1 [2] = target: T2, ENT1 (Homo sapiens, UniProt Q99808); assay: [3H]2-chloroadenosine transport kinetics, ENT1-mediated uptake; format: cell-based; conditions: for Vmax of ENT1-mediated uptake: 10 s uptake
T2 sequence (Q99808 1-456): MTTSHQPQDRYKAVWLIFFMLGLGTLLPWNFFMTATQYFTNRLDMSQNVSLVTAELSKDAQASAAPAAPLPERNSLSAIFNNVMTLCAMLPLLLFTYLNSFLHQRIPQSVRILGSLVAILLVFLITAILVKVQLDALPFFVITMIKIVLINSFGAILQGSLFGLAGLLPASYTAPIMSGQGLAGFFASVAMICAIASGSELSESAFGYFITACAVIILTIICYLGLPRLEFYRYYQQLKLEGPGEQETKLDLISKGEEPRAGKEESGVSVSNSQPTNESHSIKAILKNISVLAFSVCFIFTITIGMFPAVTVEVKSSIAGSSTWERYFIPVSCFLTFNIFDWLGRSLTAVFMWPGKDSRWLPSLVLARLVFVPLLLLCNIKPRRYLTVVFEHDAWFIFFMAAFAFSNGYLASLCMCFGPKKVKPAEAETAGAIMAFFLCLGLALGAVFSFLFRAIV
Summary of the method: (§2)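 Trypsin/EDTA-detached cells were suspended in sodium-free N-methylglucamine buffer, pH 7.4, with 0.1% DMSO, 100 nM NBMPR or 5 mM adenosine, 15 min at room temperature. Uptake of varied [3H]2-chloroadenosine ran 10 s and was stopped by spinning through silicone:mineral oil; NaOH-digested pellets were scintillation-counted. Cell volume came from [3H]-water. ENT2 = NBMPR minus adenosine condition; ENT1 = mediated minus ENT2. Michaelis-Menten Km/Vmax; 5 experiments, duplicate.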

ENT2 [3] = target: T1, ENT2; assay: [3H]2-chloroadenosine transport kinetics, ENT2-mediated uptake; format: cell-based
Summary of the method: as §2

ENT1 [4] = target: T2, ENT1; assay: Inhibition of [3H]2-chloroadenosine uptake in ENT2KO cells; format: cell-based; conditions: comparison of ENT2KO cells (ENT1) with ENT1KO cells (ENT2)
[5] = read-out: LogEC50-1 (converted)
[6] = read-out: LogEC50-2 (converted)

SMILES | % resistant (HEK293 cells; 48 h, n = 5) | concentration required to impact the remaining (resistant) cells (HEK293 cells) | % resistant (ENT1KO cells) | EC50 (ENT1KO cells; [5]) | % resistant (ENT2KO cells) | % resistant (E1E2KO cells) | EC50 (E1E2KO cells; [5]) | other results
OCCN(CCO)c1nc(N2CCCCC2)c2nc(N(CCO)CCO)nc(N3CCCCC3)c2n1 [DY, Dipyridamole] |  |  |  |  |  |  |  | IC50 (ENT2 [1]): 0.501 µM; logIC50, monophasic inhibition of [3H]2-chloroadenosine uptake (ENT1 and ENT2): −6.6 ±.01 M
Nc1ccn([C@@H]2O[C@H](CO)[C@@H](O)[C@@H]2O)c(=O)n1 [Cytarabine, cytarabine] | 51 ± 2% | > 300 µM | 37 ± 3 ^b % | 2.34 µM | Monophasic | Monophasic |  | EC50 (ENT1KO cells; [6]): 4570 µM; sensitivity of ENT2KO cells to the drug (ENT2KO cells): almost completely resistant; EC50 (E1E2KO cells; [6]): 11200 µM
O=[N+]([O-])c1ccc(CSc2ncnc3c2ncn3[C@@H]2O[C@H](CO)[C@@H](O)[C@H]2O)cc1 [NBMPR, nitrobenzylmercaptopurine riboside (nitrobenzylthioinosine)] |  |  |  |  |  |  |  | concentration required to obtain any inhibition of [3H]2-chloroadenosine uptake (ENT2 [1]; ENT1KO cells): > 1 µM; logIC50, inhibition of [3H]2-chloroadenosine uptake (ENT2 [1]; ENT1KO cells, 10 μM substrate, 15 s uptake, printed as logIC50 (negative)): ~−5.5 ± 0.1 M
O=c1[nH]cc(F)c(=O)[nH]1 [5-fluorouracil] | Monophasic |  | Monophasic | 8.51 µM | Monophasic | 48 ± 10% | 7.76 µM | EC50 (E1E2KO cells; [6]): 1070 µM
Nc1ncnc2c1ncn2[C@@H]1O[C@H](CO)[C@@H](O)[C@@H]1O [Vidarabine] |  |  |  |  |  |  |  | Ki (ENT2 [1]): 60 ± 24 µM
Nc1nc2nc[nH]c2c(=S)[nH]1 [6-thioguanine] |  | > 300 µM | 10 ± 3% | 1.7 µM | 25 ± 5% | Monophasic | 77.6 µM | 
Nc1nc(Cl)nc2c1ncn2[C@H]1C[C@H](O)[C@@H](CO)O1 [Cladribine, cladribine] | Monophasic |  | Monophasic | 3.98 µM | Monophasic | Monophasic | 16.6 µM | LogEC50-1 (HEK293 cells; 48 h, high affinity phase, given as logEC50 (negative)): −5.11 ± 0.07; LogEC50-1 (ENT2KO cells; high affinity phase, given as logEC50 (negative)): −4.51 ± 0.07 ^b
[3H]c1nc2c(N)nc(Cl)nc2n1[C@@H]1O[C@H](CO)[C@@H](O)[C@H]1O [[^3H]2-chloroadenosine, [8-^3H]2-Chloroadenosine] |  |  |  |  |  |  |  | ENT1-mediated uptake (ENT1 [2]; E1E2KO cells): no ENT1-mediated or ENT2-mediated uptake; Vmax of ENT1-mediated uptake (ENT1 [2]; ENT2KO cells): 4.8 ± 0.6 pmol/μL per second; Vmax of ENT1-mediated uptake (ENT1 [2]; HEK293 cells): 3.2 ± 0.3 pmol/μL per second; ENT2-mediated uptake (ENT2 [3]; E1E2KO cells): no ENT1-mediated or ENT2-mediated uptake; ENT2-mediated uptake (ENT2 [3]; ENT2KO cells): no detectable ENT2-mediated uptake
Sc1ncnc2nc[nH]c12 [6-mercaptopurine] |  | > 300 µM | 66 ± 4 ^b % | 2.95 µM | 41 ± 3% | 70 ± 4 ^b % | 26.3 µM | 
Nc1ccn([C@@H]2O[C@H](CO)[C@@H](O)C2(F)F)c(=O)n1 [Gemcitabine, gemcitabine] | 33 ± 4% | > 300 µM | 14 ± 2 ^b % | 0.0427 µM | 76 ± 3 ^b % | Monophasic |  | EC50 (ENT1KO cells; [6]): 468 µM; sensitivity of ENT2KO cells to the drug (ENT2KO cells): almost completely resistant; EC50 (E1E2KO cells; [6]): 1820 µM
COc1cc(C(=O)OCCCN2CCCN(CCCOC(=O)c3cc(OC)c(OC)c(OC)c3)CC2)cc(OC)c1OC [Dilazep, dilazep] |  |  |  |  |  |  |  | IC50 (ENT2 [1]): 6.31 µM
Nc1nc2c(ncn2[C@@H]2O[C@H](CO)[C@@H](O)[C@H]2O)c(=O)[nH]1 [Guanosine, guanosine] |  |  |  |  |  |  |  | relative affinity for ENT1 versus ENT2 (ENT1 [4]): significantly higher affinity for ENT1 over ENT2
Nc1nc(Cl)nc2c1ncn2[C@@H]1O[C@H](CO)[C@@H](O)[C@@H]1F [Clofarabine, clofarabine] | 21 ± 2% | > 300 µM | 6 ± 2 ^b % | 0.174 µM | 70 ± 3 ^b % | Monophasic | 138 µM | Ki (ENT2 [1]): 75 ± 49 µM; % resistant (HEK293 cells; 48 h, n = 5, listed as clofarabine): approximately 20%; sensitivity of ENT2KO cells to the drug (ENT2KO cells): almost completely resistant
